Experimental data published in ChEMBL document CHEMBL4130343, “Design, synthesis, and evaluation of benzofuran derivatives as novel anti-pancreatic carcinoma agents via interfering the hypoxia environment by targeting HIF-1α pathway” (Eur J Med Chem, 2017).
In brackets after ≈: the same amount, converted by molar mass.

What was measured:
MDA-MB-231 = experiment: Antiproliferative activity against human MDA-MB-231 cells after 48 hrs by MTT assay; assay type: functional, cell-based; conditions: MDA-MB-231, 48 h
Outline: (§1)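 Cells were seeded at 5×10^5 cells/mL overnight and exposed to graded compound concentrations for 48 h. MTT (5 mg/mL stock) was added for 4 h at 37 °C, and formazan was dissolved in DMSO. Absorbance was read at 570 nm. IC₅₀ was fitted from the curves; values are mean ± SD, n = 3.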

A549 = experiment: Antiproliferative activity against human A549 cells after 48 hrs by MTT assay; assay type: functional, cell-based; conditions: A549, 48 h; outline: as §1
MCF7 = experiment: Antiproliferative activity against human MCF7 cells after 48 hrs by MTT assay; assay type: functional, cell-based; conditions: MCF7, 48 h; outline: as §1
PANC-1 [1] = experiment: Antiproliferative activity against human PANC1 cells after 48 hrs by MTT assay; assay type: functional, cell-based; conditions: PANC-1, 48 h; outline: as §1
[2] = Distribution co-efficient, log D of the compound at pH 7.4; assay type: physicochemical; conditions: buffer
Outline: (§2)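 Intrinsic aqueous solubility and log D at pH 7.4 were measured on a pION Gemini Profiler.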

[3] = Effective permeability of the compound at pH 7.4 by PAMPA; assay type: ADME; conditions: read-out: Peff
Outline: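 Effective permeability was measured by double-sink PAMPA on a pION PAMPA Explorer.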

[4] = Intrinsic aqueous solubility of the compound; assay type: physicochemical; conditions: read-out: Intrinsic_solubility; outline: as §2
HCT-116 [5] = experiment: Antiproliferative activity against human HCT116 cells after 48 hrs by MTT assay; assay type: functional, cell-based; conditions: HCT-116, 48 h; outline: as §1
BXPC-3 = experiment: Antiproliferative activity against human BxPC3 cells after 48 hrs by MTT assay; assay type: functional, cell-based; conditions: BXPC-3, 48 h; outline: as §1
HCT-116 [6] = experiment: Antiproliferative activity against p53-deficient human HCT116 cells after 48 hrs by MTT assay; assay type: functional, cell-based; conditions: HCT-116, 48 h; outline: as §1
PANC-1 [7] = experiment: Antitumor activity against human PANC1 cells xenografted in nude mouse assessed as inhibition of tumor weight at 10 mg/kg administered every 2 days for 21 days relative to vehicle-treated control; assay type: functional

Row | Structure (SMILES) | IC50 (MDA-MB-231) [µM] | IC50 (A549) [µM] | IC50 (MCF7) [µM] | IC50 (PANC-1 [1]) [µM] | logD [2] | Papp [3] [×10⁻⁶ cm/s] | solubility [4] [µg/mL] | IC50 (HCT-116 [5]) [µM] | IC50 (BXPC-3) [µM] | IC50 (HCT-116 [6]) [µM] | inhibition in vivo at 10 mg/kg (PANC-1 [7]) [%]
1 | CCN(CC)CCNC(=O)c1oc2ccc(N(Cc3ccc(Br)cc3)S(=O)(=O)c3ccc(Br)cc3)cc2c1C | 3.73 | 2.98 | 2.84 | 1.52 | 2.53 | 2.54 | 21 (≈ 31 µM) | 2.39 | 1.08 | 1.66 | 
2 | Cc1c(C(=O)NCCN2CCCCC2)oc2ccc(N(Cc3ccc(Br)cc3)S(=O)(=O)c3ccc(Br)cc3)cc12 | 9.26 | 5.17 | 3.36 | 6.94 |  |  |  | 2.23 | 3.71 | 2.84 | 
3 | Cc1ccc(NC(=O)c2oc3ccc(N(Cc4ccc(Br)cc4)S(=O)(=O)c4ccc(Br)cc4)cc3c2C)nc1 | > 40 | > 40 | > 40 | > 40 |  |  |  | > 40 | > 40 | > 40 | 
4 | Cc1c(C(=O)N2CCOCC2)oc2ccc(N(Cc3ccc(Br)cc3)S(=O)(=O)c3ccc(Br)cc3)cc12 | 25.1 | 19.1 | 15.4 | 23.8 |  |  |  | 22.1 | 29.1 | 26.4 | 
5 | Cc1c(C(=O)NC2CCN(C)CC2)[nH]c2ccc(N(Cc3ccc(Br)cc3)S(=O)(=O)c3ccc(Br)cc3)cc12 |  |  |  | 3.67 |  |  |  | 14.5 | 7.5 |  | 
6 | Cc1c(C(=O)NCCNc2ccccc2)oc2ccc(N(Cc3ccc(Br)cc3)S(=O)(=O)c3ccc(Br)cc3)cc12 | > 40 | > 40 | > 40 | > 40 |  |  |  | > 40 | > 40 | > 40 | 
7 | Cc1c(C(=O)NCCN(C(C)C)C(C)C)oc2ccc(N(Cc3ccc(Br)cc3)S(=O)(=O)c3ccc(Br)cc3)cc12 | 9.44 | 5.5 | 10.9 | 6.25 |  |  |  | 10.4 | 28.3 | 3.11 | 
8 | Cc1c(C(=O)OCCCN(C)C)oc2ccc(N(Cc3ccc(Br)cc3)S(=O)(=O)c3ccc(Br)cc3)cc12 | 28.6 | > 40 | 39.7 | 24.6 |  |  |  | 11.2 | 24.2 | 7.05 | 
9 | CCN(CC)CCNC(=O)c1sc2ccc(N(Cc3ccc(Br)cc3)S(=O)(=O)c3ccc(Br)cc3)cc2c1C |  |  |  | 7.65 |  |  |  | 10.9 | 7.88 |  | 
10 | Cc1c(C(=O)NCCN(C)C)sc2ccc(N(Cc3ccc(Br)cc3)S(=O)(=O)c3ccc(Br)cc3)cc12 |  |  |  | 7.89 |  |  |  | 9.8 | 9 |  | 
11 | Cc1c(C(=O)N2CCCC(C)C2)oc2ccc(N(Cc3ccc(Br)cc3)S(=O)(=O)c3ccc(Br)cc3)cc12 (stereo not drawn) | 19.4 | 33.7 | 32.8 | 26.2 |  |  |  | 23.1 | 16.6 | 28.3 | 
12 | CC(=O)NCCNC(=O)c1oc2ccc(N(Cc3ccc(Br)cc3)S(=O)(=O)c3ccc(Br)cc3)cc2c1C | > 40 | > 40 | 21.3 | 34.8 |  |  |  | 12.2 | > 40 | 20.4 | 
13 | Cc1c(C(=O)NCCN2CCCC2)oc2ccc(N(Cc3ccc(Br)cc3)S(=O)(=O)c3ccc(Br)cc3)cc12 | 8.17 | 5.29 | 5.44 | 2.78 |  |  |  | 2.67 | 2.36 | 2.29 | 
14 | Cc1c(C(=O)NCCc2ccccn2)oc2ccc(N(Cc3ccc(Br)cc3)S(=O)(=O)c3ccc(Br)cc3)cc12 | > 40 | > 40 | > 40 | > 40 |  |  |  | > 40 | > 40 | > 40 | 
15 | Cc1c(C(=O)NCCc2ccc(S(N)(=O)=O)cc2)oc2ccc(N(Cc3ccc(Br)cc3)S(=O)(=O)c3ccc(Br)cc3)cc12 | > 40 | > 40 | > 40 | > 40 |  |  |  | 5.59 | > 40 | 19.2 | 
16 | Cc1c(C(=O)N2CCNCC2)oc2ccc(N(Cc3ccc(Br)cc3)S(=O)(=O)c3ccc(Br)cc3)cc12 | 9.04 | 8.68 | 9.72 | 8.38 |  |  |  | 3 | 19.6 | 3.3 | 

Row | Structure (SMILES) | IC50 (MDA-MB-231) [µM] | IC50 (A549) [µM] | IC50 (MCF7) [µM] | IC50 (PANC-1 [1]) [µM] | logD [2] | Papp [3] [×10⁻⁶ cm/s] | solubility [4] [µg/mL] | IC50 (HCT-116 [5]) [µM] | IC50 (BXPC-3) [µM] | IC50 (HCT-116 [6]) [µM] | inhibition in vivo at 10 mg/kg (PANC-1 [7]) [%]
17 | CCN(CC)CCNC(=O)c1[nH]c2ccc(N(Cc3ccc(Br)cc3)S(=O)(=O)c3ccc(Br)cc3)cc2c1C |  |  |  | 10.5 |  |  |  | 15.8 | 17.4 |  | 
18 | COc1cccc2c1C(=O)c1c(O)c3c(c(O)c1C2=O)C[C@@](O)(C(=O)CO)C[C@@H]3O[C@H]1C[C@H](N)[C@H](O)[C@H](C)O1 [DOXORUBICIN] | 0.49 |  |  | 0.41 |  |  |  |  | 0.56 |  | 71.9
19 | Cc1c(C(=O)N2CCN(C)CC2)oc2ccc(N(Cc3ccc(Br)cc3)S(=O)(=O)c3ccc(Br)cc3)cc12 | > 40 | 22.3 | > 40 | > 40 |  |  |  | 8.55 | > 40 | 5.47 | 
20 | Cc1c(C(=O)NCC(O)CO)oc2ccc(N(Cc3ccc(Br)cc3)S(=O)(=O)c3ccc(Br)cc3)cc12 (stereo not drawn) | 16.5 | 30.5 | 36.5 | 29.3 |  |  |  | 27.8 | 27.6 | 11.5 | 
21 | CN1CCC(NC(=O)c2nc3cc(N(Cc4ccc(Br)cc4)S(=O)(=O)c4ccc(Br)cc4)ccc3o2)CC1 |  |  |  | 5.91 |  |  |  | 7.32 | 10.2 |  | 
22 | Cc1c(C(=O)NCCS(C)(=O)=O)oc2ccc(N(Cc3ccc(Br)cc3)S(=O)(=O)c3ccc(Br)cc3)cc12 | > 40 | > 40 | > 40 | > 40 |  |  |  | > 40 | > 40 | > 40 | 
23 | CCN(CC)CCNC(=O)c1nc2cc(N(Cc3ccc(Br)cc3)S(=O)(=O)c3ccc(Br)cc3)ccc2o1 |  |  |  | 12.6 |  |  |  | 14.3 | 16.3 |  | 
24 | Cc1c(C(=O)NC2CCN(C)CC2)sc2ccc(N(Cc3ccc(Br)cc3)S(=O)(=O)c3ccc(Br)cc3)cc12 |  |  |  | 5.2 |  |  |  | 10.1 | 7.1 |  | 
25 | Cc1c(C(=O)N2CCNC(=O)C2)oc2ccc(N(Cc3ccc(Br)cc3)S(=O)(=O)c3ccc(Br)cc3)cc12 | > 40 | > 40 | > 40 | > 40 |  |  |  | 7.88 | > 40 | 21.9 | 
26 | Cc1c(C(=O)NCCN(C)C)oc2ccc(N(Cc3ccc(Br)cc3)S(=O)(=O)c3ccc(Br)cc3)cc12 | 8.24 | 5.4 | 3.66 | 5.94 |  |  |  | 3.64 | 4.79 | 1.2 | 
27 | Cc1c(C(=O)NCCCN(C)C)oc2ccc(N(Cc3ccc(Br)cc3)S(=O)(=O)c3ccc(Br)cc3)cc12 | 6.68 | 4.31 | 3.71 | 2.3 |  |  |  | 3.07 | 2.02 | 3.73 | 
28 | Cc1c(C(=O)NCCN2CCOCC2)oc2ccc(N(Cc3ccc(Br)cc3)S(=O)(=O)c3ccc(Br)cc3)cc12 | 23.5 | 21.4 | 17.2 | 32.1 |  |  |  | 10.5 | 27.2 | 13.3 | 
29 | CNCCNC(=O)c1oc2ccc(N(Cc3ccc(Br)cc3)S(=O)(=O)c3ccc(Br)cc3)cc2c1C | 7.96 | 3.08 | 4.37 | 2.49 |  |  |  | 2.44 | 5.13 | 2.37 | 
30 | CN(C)CCNC(=O)c1nc2cc(N(Cc3ccc(Br)cc3)S(=O)(=O)c3ccc(Br)cc3)ccc2o1 |  |  |  | 13.6 |  |  |  | 14.3 | 13.7 |  | 
31 | Cc1c(C(=O)NCCN2CCN(C)CC2)oc2ccc(N(Cc3ccc(Br)cc3)S(=O)(=O)c3ccc(Br)cc3)cc12 | 7.5 | 5.03 | 5.66 | 5.04 |  |  |  | 3.81 | 2.6 | 2.59 | 
32 | Cc1c(C(=O)NCCN(C)C)[nH]c2ccc(N(Cc3ccc(Br)cc3)S(=O)(=O)c3ccc(Br)cc3)cc12 |  |  |  | 11.2 |  |  |  | 16.6 | 6.98 |  | 
